Results from paper PMC11451551 (Science Advances, 2024).

Legend:
anesthetized beagle dogs = assay: in vivo; assay type: in vivo, dog; settings: for effect on cardiovascular parameters / effect on platelets: iv bolus
in vivo = assay type: in vivo, dog; settings: male, beagle, dog, in vivo, 0.3 mg/kg
[1] = test system: circulating platelets in SCID/bg mice; assay: Assessment of platelet levels in mice; assay type: in vivo, mouse; settings: single dose: 9 0.1 mg/kg iv, 10 0.6 mg/kg iv, navitoclax 50 mg/kg oral
Outline: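 Female SCID/bg mice were randomised (15 per group) and given one dose of vehicle or test compound, intravenously or by oral gavage. At 6, 72 and 168 h, five mice per group were bled from the retro-orbital plexus under sevoflurane into heparinised vials and then euthanised without recovery. Platelets were counted on an automated haematology analyser; results are group means with SEM.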

Molt-4 cells = assay: Cell viability assay; assay type: cell-based, human
Outline: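 Molt-4 or RS4;11 leukaemia cells were plated at 50,000 per well in medium with 10% human serum. They were exposed 48 h to a threefold dilution series of test compound, 5 to 0.020 μM, each concentration in duplicate on at least three occasions. Viable cells were read by CellTiter-Glo luminescence, and EC50 was taken from a sigmoidal fit.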

[2] = test system: digitonin-permeabilized Molt-4 cells; assay: Permeabilized cell JC-1 assay; assay type: cell-based, human
Outline: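 Molt-4 cells were washed into DTEB buffer (trehalose, KCl, EDTA/EGTA, 0.1% BSA, succinate, 10 mM Hepes-KOH pH 7.5) containing 2 μM JC-1, 0.01% digitonin, 10 mM β-mercaptoethanol and oligomycin (20 μg/ml). After 10 min at room temperature they were diluted with an equal volume of buffer and test compound was added. DMSO was the negative control; FCCP 10 μM final defined 100% depolarization. Fluorescence at 590 nm was read every 10 min, 37°C, 1–3 h. EC50 from % depolarization.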

H1650 tumors = assay: H1650 xenograft efficacy in SCID/bg mice; assay type: in vivo, mouse
Outline: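 H1650 or PC-9 NSCLC cells (RPMI 1640, 10% heat-inactivated FBS, ≤5 passages, mycoplasma-free) were injected subcutaneously at 5×10^6 cells into the right flank of 8-week-old female SCID/bg mice (~22 g). Docetaxel was given 7.5 mg/kg iv QDx1 and conjugates intraperitoneally. In the single-dose study (H1650 only), tumours were ~200 mm³ and treatment began on day 9, QDx1. In the other study, treatment began on day 10, Q7D×2. Volumes are means of eight tumours.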

effect on platelets at 6 hours [1]	effect on platelets (anesthetized beagle dogs)	Permeabilized Molt-4 EC50 [2]	SMILES	effect on cardiovascular parameters (anesthetized beagle dogs)	other results
–	–	–	Cc1c(-c2ccc(N3CCc4cccc(C(=O)Nc5nc6ccccc6s5)c4C3)nc2C(=O)O)cnn1CC12CC3(C)CC(C)(C1)CC(OCCNCC[C@H](O)CO)(C3)C2 [compound 11]	–	effect on cardiovascular function (anesthetized beagle dogs; 0.3 mg/kg per minute): cardiovascular collapse in both animals; effect on cardiovascular function (anesthetized beagle dogs; 0.01 and 0.1 mg/kg per minute): no impact on blood pressure or other indices of cardiovascular function; plasma concentration without impact on cardiovascular function (anesthetized beagle dogs; infusion 0.01 and 0.1 mg/kg per minute): ≤ 447 ng/mL; estimated cardiovascular TI (dog tolerated plasma level vs free 11 in monkeys) (anesthetized beagle dogs; male, beagle, dog, in vivo): > 65 fold; Cmax (in vivo): 1020 ng/mL
severe thrombocytopenia	–	–	CC1(C)CCC(c2ccc(Cl)cc2)=C(CN2CCN(c3ccc(C(=O)NS(=O)(=O)c4ccc(N[C@H](CCN5CCOCC5)CSc5ccccc5)c(S(=O)(=O)C(F)(F)F)c4)cc3)CC2)C1 [navitoclax, reference compound]	–	–
severe thrombocytopenia	expected thrombocytopenia	subnanomolar	CNCCOC12CC3(C)CC(C)(CC(Cn4ncc(-c5ccc(N6CCc7cccc(C(=O)Nc8nc9ccccc9s8)c7C6)nc5C(=O)O)c4C)(C3)C1)C2 [compound 9]	marked changes in cardiovascular parameters	EC50 (Molt-4 cells; read-out: Molt-4 cell EC50, 10% human serum, 48 h): 8 nM
–	–	–	CC(=O)O[C@@]12CO[C@@H]1C[C@H](O)[C@@]1(C)C(=O)[C@H](O)C3=C(C)[C@@H](OC(=O)[C@H](O)[C@@H](NC(=O)OC(C)(C)C)c4ccccc4)C[C@@](O)([C@@H](OC(=O)c4ccccc4)[C@H]21)C3(C)C [docetaxel]	–	tumor growth inhibition (TGI) (H1650 tumors; 7.5 mg/kg iv QDx1, alone (single-dose ADC study)): 81%; time by which all tumors were relapsed (H1650 tumors; single agent): ≤ 46 days

SMILES	effect on platelets at 6 hours [1]	effect on platelets (anesthetized beagle dogs)	Permeabilized Molt-4 EC50 [2]	effect on cardiovascular parameters (anesthetized beagle dogs)	other results
Cc1c(-c2ccc(N3CCc4cccc(C(=O)Nc5nc6ccccc6s5)c4C3)nc2C(=O)O)cnn1CC12CC3(C)CC(C)(C1)CC(OCCNCCS(=O)(=O)O)(C3)C2 [compound 10]	no significant reduction of platelet number	no decrease in platelets	subnanomolar	only minimal to moderate effects on cardiovascular parameters	loss of Molt-4 activity relative to 9 (Molt-4 cells): over 30 fold
